Calls of active or inactive are those of the source. The calls are words filed in the database; no cut-off is given here.
Key:
P2X purinoceptor 3 [1] = target: T1, P2X purinoceptor 3 (Homo sapiens, UniProt P56373); assay: Antagonist activity at human P2X3R transfected in human 1321N1 cells assessed as inhibition of ATP-induced calcium influx; assay type: cell-based
T1 sequence (P56373 whole entry): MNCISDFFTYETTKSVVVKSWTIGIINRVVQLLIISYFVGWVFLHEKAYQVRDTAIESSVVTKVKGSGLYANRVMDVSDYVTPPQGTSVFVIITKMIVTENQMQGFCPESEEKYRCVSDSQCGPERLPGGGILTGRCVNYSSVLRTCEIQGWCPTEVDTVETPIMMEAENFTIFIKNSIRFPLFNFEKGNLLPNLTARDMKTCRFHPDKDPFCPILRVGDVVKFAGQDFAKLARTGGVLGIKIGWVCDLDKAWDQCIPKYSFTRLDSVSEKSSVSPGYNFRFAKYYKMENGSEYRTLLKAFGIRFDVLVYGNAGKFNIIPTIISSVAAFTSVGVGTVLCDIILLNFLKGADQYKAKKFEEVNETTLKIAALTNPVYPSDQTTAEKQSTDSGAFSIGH
Outline: (§1)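 1321N1 astrocytoma cells stably expressing human P2X1, P2X2, P2X3 or P2X4 receptor. Calcium influx was induced by ATP at the EC80 for each subtype. Results are given as IC50 (μM) or % inhibition at the indicated concentration.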

[2] = target: T2, P2X purinoceptor 7 (Homo sapiens) (UniProt Q99572); assay: Antagonist activity at human P2X7R transfected in human 1321N1 cells assessed as inhibition of Bz-ATP-induced calcium influx relative to control; assay type: cell-based; details: concentration not given here
T2 sequence (whole entry): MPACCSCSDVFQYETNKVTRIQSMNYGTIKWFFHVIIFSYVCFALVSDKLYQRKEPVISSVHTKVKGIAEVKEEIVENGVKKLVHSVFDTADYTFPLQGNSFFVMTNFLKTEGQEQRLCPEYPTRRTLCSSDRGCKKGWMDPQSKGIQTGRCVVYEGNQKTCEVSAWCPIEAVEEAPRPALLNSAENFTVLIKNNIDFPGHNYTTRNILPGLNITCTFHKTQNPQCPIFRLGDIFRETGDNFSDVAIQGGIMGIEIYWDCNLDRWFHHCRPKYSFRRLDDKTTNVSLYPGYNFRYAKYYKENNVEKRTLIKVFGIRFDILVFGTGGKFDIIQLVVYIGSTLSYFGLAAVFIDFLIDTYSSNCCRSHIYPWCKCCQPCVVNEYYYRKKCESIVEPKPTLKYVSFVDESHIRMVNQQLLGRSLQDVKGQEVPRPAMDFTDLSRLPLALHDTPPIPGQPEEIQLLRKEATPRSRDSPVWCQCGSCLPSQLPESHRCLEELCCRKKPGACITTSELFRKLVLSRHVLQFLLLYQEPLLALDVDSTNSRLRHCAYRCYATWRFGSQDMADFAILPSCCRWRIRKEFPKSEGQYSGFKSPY

P2X purinoceptor 2 = target: T3, P2X purinoceptor 2 (Homo sapiens, UniProt Q9UBL9); assay: Antagonist activity at human P2X2R transfected in human 1321N1 cells assessed as inhibition of ATP-induced calcium influx; assay type: cell-based; outline: as §1
T3 sequence (Q9UBL9 whole entry): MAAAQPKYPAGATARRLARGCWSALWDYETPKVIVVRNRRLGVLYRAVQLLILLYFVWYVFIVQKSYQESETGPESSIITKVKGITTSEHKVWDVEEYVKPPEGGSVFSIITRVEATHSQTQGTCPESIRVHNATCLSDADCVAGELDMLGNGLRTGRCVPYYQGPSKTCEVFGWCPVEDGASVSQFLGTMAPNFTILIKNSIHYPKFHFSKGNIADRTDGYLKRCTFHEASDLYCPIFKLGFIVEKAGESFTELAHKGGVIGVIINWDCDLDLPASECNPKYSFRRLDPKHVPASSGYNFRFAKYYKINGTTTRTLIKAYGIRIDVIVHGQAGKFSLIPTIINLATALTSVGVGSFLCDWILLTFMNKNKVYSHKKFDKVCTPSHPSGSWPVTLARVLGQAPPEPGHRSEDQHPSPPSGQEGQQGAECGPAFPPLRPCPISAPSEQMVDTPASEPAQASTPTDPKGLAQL

P2X purinoceptor 3 [3] = target: T4, P2X purinoceptor 3 (Mus musculus, UniProt Q3UR32); assay: Antagonist activity at P2X3R in mouse TG sensory neurons assessed as inhibition of P2X3R agonist alpha,beta-meATP-induced current at -65 mV holding potential by whole cell voltage clamp method
T4 sequence (Q3UR32 whole entry): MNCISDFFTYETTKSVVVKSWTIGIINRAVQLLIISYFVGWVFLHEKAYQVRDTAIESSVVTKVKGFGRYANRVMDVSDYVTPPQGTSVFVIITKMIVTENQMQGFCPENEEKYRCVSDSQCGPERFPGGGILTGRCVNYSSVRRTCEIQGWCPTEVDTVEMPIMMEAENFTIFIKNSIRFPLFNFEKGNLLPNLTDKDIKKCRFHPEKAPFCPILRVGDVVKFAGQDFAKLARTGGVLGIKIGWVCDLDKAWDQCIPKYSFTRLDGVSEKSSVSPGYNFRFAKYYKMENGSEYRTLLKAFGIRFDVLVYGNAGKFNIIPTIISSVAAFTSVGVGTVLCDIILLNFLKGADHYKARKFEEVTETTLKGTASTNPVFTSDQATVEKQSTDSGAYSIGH
Outline: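 Mouse trigeminal sensory neurons were recorded by whole-cell patch clamp. Test compound (0.001–10 μM) was applied before 10 μM α,β-meATP, and inhibition of the agonist-evoked P2X3 current was measured. IC50 was taken from concentration–inhibition curves. N = 5–6 cells.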

[4] = target: T5, P2X purinoceptor 3 (Mus musculus) (UniProt Q3UR32); assay: Agonist activity at P2X3R in mouse TG sensory neurons assessed as induction of channel current at 10 uM at -65 mV holding potential by whole cell voltage clamp method relative to alpha,beta-meATP
T5 sequence (whole entry): T4 sequence (Q3UR32 whole entry)

[5] = target: T6, P2X purinoceptor 2 (Homo sapiens) (UniProt Q9UBL9); assay: Antagonist activity at human P2X2R transfected in human 1321N1 cells assessed as inhibition of ATP-induced calcium influx relative to control; assay type: cell-based; details: concentration not given here; outline: as §1
T6 sequence (whole entry): T3 sequence (Q9UBL9 whole entry)

P2X purinoceptor 4 = target: T7, P2X purinoceptor 4 (Homo sapiens, UniProt Q99571); assay: Antagonist activity at human P2X4R transfected in human 1321N1 cells assessed as inhibition of ATP-induced calcium influx; assay type: cell-based; outline: as §1
T7 sequence (Q99571 whole entry): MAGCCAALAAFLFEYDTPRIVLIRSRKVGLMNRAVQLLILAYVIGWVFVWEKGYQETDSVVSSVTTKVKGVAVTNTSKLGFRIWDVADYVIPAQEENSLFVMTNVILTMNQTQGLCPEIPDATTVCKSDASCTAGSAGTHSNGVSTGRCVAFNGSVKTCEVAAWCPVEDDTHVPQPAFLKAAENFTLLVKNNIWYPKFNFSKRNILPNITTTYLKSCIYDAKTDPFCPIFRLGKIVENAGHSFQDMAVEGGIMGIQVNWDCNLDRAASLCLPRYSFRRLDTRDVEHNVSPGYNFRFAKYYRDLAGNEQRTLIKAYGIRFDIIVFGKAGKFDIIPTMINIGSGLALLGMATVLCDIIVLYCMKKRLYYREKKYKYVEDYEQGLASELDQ

Row | IC50 (P2X purinoceptor 3 [1]) [µM] | inhibition [2] [%] | IC50 (P2X purinoceptor 2) [µM] | IC50 (P2X purinoceptor 3 [3]) [µM] | Activity [4] | inhibition [5] [%] | IC50 (P2X purinoceptor 4) [µM] | Compound
1 | 17.5 | -1 | > 100 | 0.127 | inactive | 9 | > 100 | Nc1ncnc2c1ncn2[C@@H]1O[C@H](COP(=O)(O)CP(=O)(O)OP(=O)(O)O)[C@H]2OC3(CCCCC3)O[C@H]21
2 | > 100 | 21 | > 100 | > 1 | inactive | 36 | > 100 | Nc1ncnc2c1ncn2[C@@H]1O[C@H](COP(=O)(O)OP(=O)(O)OP(=O)(O)O)[C@H]2OCO[C@H]21
3 | 4.11 | 5 | > 100 | 0.024 | inactive | 6 | 48 | CC1(C)O[C@@H]2[C@H](O1)[C@@H](COP(=O)(O)OP(=O)(O)OP(=O)(O)O)O[C@H]2n1cnc2c(N)ncnc21
